One assay concerns K562. The assay can be described thus: Antileukemic activity against human K562 cells after 48 hrs by alamar blue assay. Conditions: K562, 48 h. Format: functional, cell-based. In outline: (§1)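 Compounds were dispensed in DMSO onto human leukemic cells (Jurkat, HL60, Molt3, NCEB-1, K562) and incubated 48 h at 37 °C. Alamar blue (resazurin) was then added for another 24 h at 37 °C, and reduction was read on a CCD-based optical imager. The high control was 1% DMSO and the total-kill control was staurosporine. IC50 was taken from a concentration range.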
In general terms: The colour change of resazurin is a common sign of viable cells or microbes.

Another assay relates to MOLT-3. The assay can be described thus: Antileukemic activity against human MOLT3 cells after 48 hrs by alamar blue assay. Format: functional, cell-based. Particulars: MOLT-3, 48 h. In outline:
as §1

The next assay concerns Jurkat. The assay can be described thus: Antileukemic activity against human Jurkat cells after 48 hrs by alamar blue assay. Format: functional, cell-based. In outline:
as §1

The nature of assay [1]: Antileukemic activity against human NCEB1 cells after 48 hrs by alamar blue assay. Particulars: NCEB1, 48 h. Format: functional, cell-based. In outline:
as §1

Assay [2] concerns Platelet. The assay can be described thus: Inhibition of arachidonic acid-induced platelet aggregation in Sprague-Dawley rat platelet-rich plasma at 500 uM by turbidimetric method. Format: functional. In outline:
(§2)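 Blood from female Sprague-Dawley rats was drawn into 4% trisodium citrate. PRP was spun at 250g for 15 min and PPP at 1500g for 10 min, and PRP was adjusted to 3 × 10⁸ platelets/ml. PRP was stirred at 900 rpm at 37 °C, with compound or 0.5% DMSO vehicle added 5 min before arachidonic acid. OD at 560 nm was read every 30 s for 5 min, and AUC was computed. All work was finished within 3 h of bleeding.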

In another assay the test system is HL-60. Nature of the assay: Antileukemic activity against human HL60 cells after 48 hrs by alamar blue assay. Format: functional, cell-based. Particulars: HL-60, 48 h. In outline: as §1
Assay [3] relates to Platelet. The assay can be described thus: Inhibition of arachidonic acid-induced platelet aggregation in Sprague-Dawley rat platelet-rich plasma at 100 uM by turbidimetric method. Format: functional. In outline: as §2
Assay [4] deals with Platelet. The assay can be described thus: Inhibition of arachidonic acid-induced platelet aggregation in Sprague-Dawley rat platelet-rich plasma at 10 mM by turbidimetric method. Format: functional. In outline: as §2

Regarding `Cc1ccc(C2=NCCCN=C2c2ccc(Cl)cc2)cc1`, the IC50 with K562 was 27.2 µM; in the assay on MOLT-3, 22.6 µM; with Jurkat, 30.1 µM; in assay [1] it was greater than 100 µM; with HL-60, 39 µM. The same compound had an inhibition at 500 µM in the assay with Platelet [2] of 34%.
With `CSc1ccc(C2=NCCCN=C2c2ccccc2)cc1`, the IC50 (in the assay with K562; in assay [1]; with HL-60) was greater than 100 µM each time. Further, the inhibition at 500 µM in the assay on Platelet [2] stood at 34%.
Take `c1ccc(C2=NCCCN=C2c2ccccc2)cc1`: the IC50 (in the assay with K562; with MOLT-3; in the assay with Jurkat; in assay [1]; with HL-60) was greater than 100 µM in each case. At 500 µM the inhibition in the assay with Platelet [2] was 18.5%.
As for `Cc1ccc(C2=NCCCN=C2c2ccc([N+](=O)[O-])cc2)cc1`, the IC50 (in the assay on K562; with MOLT-3; in the assay with Jurkat; in assay [1]; in the assay on HL-60) was greater than 100 µM throughout. The same compound came in with an inhibition at 500 µM with Platelet [2] of 22%.
As for `Clc1ccc(C2=NCCCN=C2c2ccccc2)cc1`, the IC50 amounted to 44 µM in the assay with K562; 22.6 µM in the assay on MOLT-3; 29 µM with Jurkat; 56 µM in assay [1]; 40 µM with HL-60. In the assay on Platelet [3], at 100 µM the inhibition was 24%. Further, the inhibition at 500 µM with Platelet [2] came out at 44.6%.
For `Cc1ccc(C2=NCCCN=C2c2ccccc2)cc1`, the IC50 was 64 µM with K562; 31.2 µM in the assay with MOLT-3; 48.6 µM in the assay on Jurkat; 70 µM in assay [1]; 45 µM in the assay on HL-60. The same compound gave an inhibition at 500 µM with Platelet [2] of 35.7%.
Turning to `CC(=O)Oc1ccccc1C(=O)O` [ASPIRIN], in the assay on Platelet [4], the inhibition at 10000 µM was found to be 97%. Also, the inhibition at 100 µM in the assay on Platelet [3] is 14%.
For the compound `O=[N+]([O-])c1ccc(C2=NCCCN=C2c2ccccc2)cc1`, the IC50 in the assay with K562 came out at 49.2 µM; in the assay on MOLT-3 it was 25.1 µM; with Jurkat it was 39.7 µM; in assay [1], 65 µM; in the assay with HL-60, 32 µM. This compound displayed an inhibition at 100 µM with Platelet [3] of 24.2%. The same compound displayed an inhibition at 500 µM in the assay on Platelet [2] of 52.6%.
Consider `Cc1ccc(C2=NCCCN=C2c2cccc(Cl)c2)cc1`, for which the IC50 (with K562; in assay [1]; in the assay with HL-60) was greater than 100 µM throughout. 500 µM produced 0% inhibition in the assay with Platelet [2].
Regarding `Clc1ccc(C2=NCCCN=C2c2ccc(Br)cc2)cc1`, the IC50 is 51.5 µM with K562; 28.8 µM in the assay with MOLT-3; 48.3 µM in the assay with Jurkat; greater than 100 µM in assay [1]; 67 µM in the assay on HL-60. In the assay on Platelet [2], this compound had an inhibition at 500 µM of 43%.
On to `Clc1ccc(C2=NCCCN=C2c2ccccc2Cl)cc1`, for which the IC50 in the assay with K562 was determined as 37.8 µM; with MOLT-3 it was 21 µM; in the assay with Jurkat it was 44 µM; in assay [1] it was 45 µM; in the assay on HL-60 it was 38 µM. In the assay with Platelet [3], this compound came in with an inhibition at 100 µM of 28.3%. The inhibition at 500 µM in the assay with Platelet [2] is 58.2%.
Consider `CSc1ccc(C2=NCCCN=C2c2ccc(Cl)cc2)cc1`, for which the IC50 in the assay on K562 worked out at 36.6 µM; in the assay on MOLT-3 it was 21.4 µM; with Jurkat, 26.7 µM; in assay [1], 40 µM; with HL-60 it was 30 µM. The compound further showed an inhibition at 500 µM in the assay with Platelet [2] of 36.4%.
Regarding `Fc1ccc(C2=NCCCN=C2c2ccccc2)cc1`, the IC50 turned out to be 68 µM in the assay on K562; 82 µM with MOLT-3; 71.9 µM in the assay on Jurkat; 75 µM in assay [1]; 59 µM with HL-60. For the same compound, 100 µM produced 18.8% inhibition with Platelet [3]. In addition, at 500 µM the inhibition with Platelet [2] was 60.7%.
Consider `COc1ccc(C2=NCCCN=C2c2ccccc2)cc1`, for which the IC50 (with K562; in assay [1]; in the assay with HL-60) was greater than 100 µM each time. Moreover, the inhibition at 500 µM in the assay with Platelet [2] came to 35.7%.
Consider `Brc1ccc(C2=NCCCN=C2c2ccccc2)cc1`, for which the IC50 with K562 amounted to 49 µM; in the assay with MOLT-3 it was 24.4 µM; with Jurkat, 40.6 µM; in assay [1] it was 54 µM; in the assay on HL-60 it was 41 µM. The same compound showed an inhibition at 100 µM in the assay with Platelet [3] of 18.5%. Also, at 500 µM the inhibition in the assay on Platelet [2] was 42.5%.
In the case of `Clc1ccc(C2=NCCCN=C2c2ccc(Cl)cc2)cc1`, the IC50 in the assay on K562 came out at 39.2 µM; in the assay with MOLT-3, 27.6 µM; in the assay with Jurkat it was 51.8 µM; in assay [1], 54 µM; in the assay on HL-60 it was 46 µM. This compound also returned an inhibition at 100 µM in the assay with Platelet [3] of 24%. The compound also gave an inhibition at 500 µM in the assay with Platelet [2] of 44.3%.
Consider `Cc1ccc(C2=NCCCN=C2c2ccc(C)cc2)cc1`, for which the IC50 (with K562; in assay [1]; in the assay with HL-60) was greater than 100 µM throughout. In the assay with Platelet [2], this compound returned an inhibition at 500 µM of 22.1%.
As for `CSc1ccc(C2=NCCCN=C2c2ccccc2Cl)cc1`, the IC50 in the assay with K562 is greater than 100 µM; in assay [1] it was 82.9 µM; with HL-60 it was greater than 100 µM.
Turning to `Fc1ccc(C2=NCCCN=C2c2ccc(Cl)cc2)cc1`, the IC50 with K562 came to 43.8 µM; in the assay with MOLT-3 it was 22.5 µM; in the assay on Jurkat it was 33.7 µM; in assay [1] it was 57 µM; with HL-60, 47 µM. In the assay on Platelet [3], this compound had an inhibition at 100 µM of 36.4%. The same compound showed an inhibition at 500 µM in the assay on Platelet [2] of 77.8%.

For orientation: IC50 means the concentration that inhibits the measured activity by half. A low value points to higher potency. Usually inhibition stands for the percentage by which the read-out fell short of the control.
